From ChEMBL document CHEMBL4011623, “Development of 1-((1,4-trans)-4-Aryloxycyclohexyl)-3-arylurea Activators of Heme-Regulated Inhibitor as Selective Activators of the Eukaryotic Initiation Factor 2 Alpha (eIF2α) Phosphorylation Arm of the Integrated Endoplasmic Reticulum Stress Response” (J Med Chem, 2017)

Key:
[1] = Antiproliferative activity against human CRL2813 cells after 5 days by sulforhodamine B assay; type: functional, cell-based; details: CRL2813, 120 h
Method in brief: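 CRL-2813 melanoma cells grown 5 days with 0.5–20 μM compound, then fixed in cold 10% TCA and stained with sulforhodamine B. Bound dye measured. Growth % = 100×(T−T0)/(C−T0), with T0 at time zero. IC50 is the concentration giving 50% growth inhibition.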

[2] = target: Eukaryotic translation initiation factor 2-alpha kinase 1 (Mus musculus) (UniProt Q9Z2R9); assay: Activation of HRI in mouse KLN cells transfected with 5'UTR of ATF-4 mRNA fused firefly luciferase mRNA and 5'UTR lacking uORF fused renila luciferase mRNA assessed as increase in eIF2alpha phosphorylation by measuring ratio of firefly luciferase to renila luciferase at 1.25 uM after 16 hrs; type: cell-based
[3] = target: Eukaryotic translation initiation factor 2-alpha kinase 1 (Mus musculus) (UniProt Q9Z2R9); assay: Activation of HRI in mouse KLN cells transfected with 5'UTR of ATF-4 mRNA fused firefly luciferase mRNA and 5'UTR lacking uORF fused renila luciferase mRNA assessed as increase in eIF2alpha phosphorylation by measuring ratio of firefly luciferase to renila luciferase after 16 hrs; type: cell-based
[4] = target: Eukaryotic translation initiation factor 2-alpha kinase 1 (Mus musculus) (UniProt Q9Z2R9); assay: Activation of HRI in mouse KLN cells transfected with 5'UTR of ATF-4 mRNA fused firefly luciferase mRNA and 5'UTR lacking uORF fused renila luciferase mRNA assessed as increase in eIF2alpha phosphorylation by measuring ratio of firefly luciferase to renila luciferase at 5 uM after 16 hrs; type: cell-based

Sequence of Eukaryotic translation initiation factor 2-alpha kinase 1 (Mus musculus) (Q9Z2R9 whole entry, the tested form may be a part): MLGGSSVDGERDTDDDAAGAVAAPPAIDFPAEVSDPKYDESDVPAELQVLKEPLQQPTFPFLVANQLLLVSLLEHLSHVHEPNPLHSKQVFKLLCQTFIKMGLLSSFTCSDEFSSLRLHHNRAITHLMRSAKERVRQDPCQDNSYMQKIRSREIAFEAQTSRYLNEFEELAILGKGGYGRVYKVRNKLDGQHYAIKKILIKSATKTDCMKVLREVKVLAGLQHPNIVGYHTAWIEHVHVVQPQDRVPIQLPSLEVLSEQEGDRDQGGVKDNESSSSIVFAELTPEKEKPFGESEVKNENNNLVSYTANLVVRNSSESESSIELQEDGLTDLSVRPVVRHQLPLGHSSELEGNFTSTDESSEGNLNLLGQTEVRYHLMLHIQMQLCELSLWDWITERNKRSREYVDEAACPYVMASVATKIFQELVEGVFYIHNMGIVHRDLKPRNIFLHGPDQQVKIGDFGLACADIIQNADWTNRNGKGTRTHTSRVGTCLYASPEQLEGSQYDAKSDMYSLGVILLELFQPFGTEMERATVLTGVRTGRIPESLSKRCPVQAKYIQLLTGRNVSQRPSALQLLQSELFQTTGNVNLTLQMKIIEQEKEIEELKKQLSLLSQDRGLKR

| SMILES | Ratio [2] | Activity [3] | Ratio [4] | IC50 [1] [nM] |
| --- | --- | --- | --- | --- |
| O=C(Nc1cccc(C(F)(F)F)c1)N[C@H]1CC[C@H](Oc2ccc(C(F)(F)F)cc2[N+](=O)[O-])CC1 | 0.96 | Dose-dependent effect | 3.28 | 5510 |
| N#Cc1ccc(O[C@H]2CC[C@H](NC(=O)Nc3cccc(C#N)c3)CC2)cc1 | 1.01 | Dose-dependent effect | 1.15 | 8200 |
| N#Cc1cc(C(F)(F)F)ccc1O[C@H]1CC[C@H](NC(=O)Nc2cccc(C(F)(F)F)c2)CC1 | 1.01 | Dose-dependent effect | 6.3 | 1470 |
| CC(=O)Nc1cc(C(F)(F)F)ccc1O[C@H]1CC[C@H](NC(=O)Nc2cccc(C(F)(F)F)c2)CC1 | 0.84 | Dose-dependent effect | 3.9 | 1460 |
| N#Cc1ccc(O[C@H]2CC[C@H](NC(=O)Nc3cccc(C(F)(F)F)c3)CC2)cc1 | 0.92 | Dose-dependent effect | 3.23 | 6060 |
| O=C(Nc1cccc(C(F)(F)F)c1)N[C@H]1CC[C@H](Oc2ccc(C(F)(F)F)cn2)CC1 | 1.02 | Dose-dependent effect | 6.11 | 1570 |
| O=C(Nc1cccc(OC(F)(F)F)c1)N[C@H]1CC[C@H](Oc2ccc(OC(F)(F)F)cc2)CC1 | 2.87 | Dose-dependent effect | 10.7 | 1450 |
| NC(=O)c1cc(C(F)(F)F)ccc1O[C@H]1CC[C@H](NC(=O)Nc2cccc(OC(F)(F)F)c2)CC1 | 0.88 | Dose-dependent effect | 5.13 | 1530 |
| NC(=O)c1cc(O[C@H]2CC[C@H](NC(=O)Nc3cccc(OC(F)(F)F)c3)CC2)ccc1C(F)(F)F | 1.04 | Dose-dependent effect | 1.57 | 3660 |

Further lines, with some results ahead:

| Ratio [2] | Activity [3] | Ratio [4] | SMILES | IC50 [1] [nM] |
| --- | --- | --- | --- | --- |
| 3.31 | Dose-dependent effect | 8.99 | O=C(Nc1ccc(Oc2ccc(C(F)(F)F)cc2)cc1)Nc1cccc(C(F)(F)F)c1 | 440 |
| 2.37 | Dose-dependent effect | 6.73 | O=C(Nc1ccc(Oc2ccc(C(F)(F)F)cc2)cc1)Nc1cccc(OC(F)(F)F)c1 | 500 |
| 1.51 | Dose-dependent effect | 2.36 | N#Cc1cc(C#N)cc(NC(=O)N[C@H]2CC[C@H](Oc3ccc(C(F)(F)F)cc3)CC2)c1 | 3680 |
| 3.37 | – | 10.1 | O=C(Nc1cccc(C(F)(F)F)c1)N[C@H]1CC[C@H](Oc2ccc(OC(F)(F)F)cc2)CC1 | 820 |
| 0.85 | Dose-dependent effect | 4.31 | CC(=O)Nc1cc(C(F)(F)F)ccc1O[C@H]1CC[C@H](NC(=O)Nc2cccc(OC(F)(F)F)c2)CC1 | 1500 |
| 1.03 | Dose-dependent effect | 1.38 | N#Cc1ccc(NC(=O)N[C@H]2CC[C@H](Oc3ccc(C#N)cc3)CC2)cc1 | 9030 |
| 0.96 | Dose-dependent effect | 7 | N#Cc1cccc(NC(=O)N[C@H]2CC[C@H](Oc3ccc(C(F)(F)F)cc3)CC2)c1 | 940 |
| 0.91 | Dose-dependent effect | 1.49 | NC(=O)c1cc(C(F)(F)F)ccc1O[C@H]1CC[C@H](NC(=O)Nc2cccc(C(F)(F)F)c2)CC1 | 2760 |
| 0.79 | Dose-dependent effect | 1.12 | NC(=O)c1cc(O[C@H]2CC[C@H](NC(=O)Nc3cccc(C(F)(F)F)c3)CC2)ccc1C(F)(F)F | 3360 |
